According to ChEMBL document CHEMBL1134631 (J Med Chem, 2001):

Experiments:
Format in all cases: functional
Homo sapiens [1] = species: Homo sapiens; assay: Percent ibuprofen detected after 2 hr incubation in acidic medium (pH=1) […]
How it was run: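 Compound (0.25 mM) in acetonitrile added to HCl solution at pH 1, 37 °C, incubated 2 h.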

Homo sapiens [2] = species: Homo sapiens; assay: Percent ibuprofen detected after 6 hr incubation in human plasma.
How it was run: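 Compound (0.0438 µmol) in 5 µL acetonitrile added to 495 µL human plasma at 37 °C and incubated 6 h. Diluted with acetonitrile containing 0.1% TFA and centrifuged (9600g, 15 min). […] Expressed as %, mean ± SEM.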

Rattus norvegicus [3] = assay: Percent inhibition of paw volume increase in carrageenan-induced rat after a dose of 120 mg/kg was administered and observed after 4 hours of incubation
Rattus norvegicus [4] = assay: Percent inhibition of paw volume increase in carrageenan-induced rat after a dose of 120 mg/kg was administered and observed after 6 hours of incubation
Rattus norvegicus [5] = assay: Alcerogenic property after intragastric administration to conscious rats for 6 hrs
How it was run: (§1)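 Male Wistar rats (180-200 g), fasted 24 h with water allowed, groups of n = 6. […] Killed 6 h after dosing. Stomachs opened along the lesser curvature and examined under a stereomicroscope. Each haemorrhagic lesion was scored by greatest length (<1 mm = 1; 1-2 mm = 2; >2 mm = length in mm). Summed as lesion index, mean ± SEM.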

[6] = Antiaggregatory effect against arachidonic acid induced platelet aggregation from the human platelet rich plasma(PRP) in the presence of oxyhemoglobin (HbO2)
How it was run: (§2)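 Human citrated blood spun at 200g for 20 min to give PRP. Compound or DMSO (maximum 0.5%) added 10 min before arachidonic acid (0.5-1 mM, chosen to give 85-95% of maximal aggregation). Oxyhaemoglobin 40 µM final added 12 min before the activator. Light transmission read for 5 min at 37 °C with stirring. […] Mean ± SEM, n = 5.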

Homo sapiens [7] = species: Homo sapiens; assay: Compound was evaluated for nitric oxide release (stimulate nitric oxide synthase) in human plasma
Rattus norvegicus [8] = assay: Percent inhibition of paw volume increase in carrageenan-induced rat after a dose of 40 mg/kg was administered and observed after 4 hours of incubation
Rattus norvegicus [9] = assay: Percent inhibition of paw volume increase in carrageenan-induced rat after a dose of 40 mg/kg was administered and observed after 6 hours of incubation
Rattus norvegicus [10] = assay: Ulcerogenic property after intragastric administration to conscious rats for 6 hrs; how it was run: as §1
Rattus norvegicus [11] = assay: Ulcerogenic property after intragastric administration to conscious rats after 6 hours of incubation; how it was run: as §1
[12] = Antiaggregatory effect against arachidonic acid induced platelet aggregation from the human platelet rich plasma(PRP) in the presence of oxyheamoglobin(HbO2, 40 uM); how it was run: as §2

| Structure (SMILES) | Ibuprofen (Homo sapiens [1]) | Ibuprofen (Homo sapiens [2]) | inhibition in vivo at 120 mg/kg (Rattus norvegicus [3]) | inhibition in vivo at 120 mg/kg (Rattus norvegicus [4]) | Lesion index (Rattus norvegicus [5]) | IC50 [6] | NO2- (mol/mol) (Homo sapiens [7]) | inhibition in vivo at 40 mg/kg (Rattus norvegicus [8]) | inhibition in vivo at 40 mg/kg (Rattus norvegicus [9]) | Lesion index (Rattus norvegicus [10]) | Lesion index (Rattus norvegicus [11]) | IC50 [12] |
| --- | --- | --- | --- | --- | --- | --- | --- | --- | --- | --- | --- | --- |
| CC(C)Cc1ccc(C(C)C(=O)OCCCO[N+](=O)[O-])cc1 (stereo not given) | 22.3% | 27.1% | 41.8% | 40% | 0.7 mm | 57.5 µM | 3.2% |  |  |  |  |  |
| CCCOC(=O)C(C)c1ccc(CC(C)C)cc1 (stereo not given) | 11.7% | 22.9% |  |  |  |  |  | 37.6% | 49.6% | 3.8 mm |  |  |
| CC(C)Cc1ccc(C(C)C(=O)OCCCOc2no[n+]([O-])c2S(=O)(=O)c2ccccc2)cc1 (stereo not given) | 12.9% | 46.8% |  |  |  |  | 34.7% | 37.4% | 41.5% |  | 0 mm | 2.69 µM |
| CC(C)Cc1ccc(C(C)C(=O)OCCCOc2nonc2Sc2ccccc2)cc1 (stereo not given) | 6.1% | 8.9% | 48.3% | 54.4% |  |  |  |  |  | 1.3 mm |  |  |
| CC(C)Cc1ccc(C(C)C(=O)OCCCOc2no[n+]([O-])c2Sc2ccccc2)cc1 (stereo not given) | 6.5% | 35.6% | 40.7% | 36.2% |  |  | 9.5% |  |  | 0 mm |  |  |
| CC(C)Cc1ccc(C(C)C(=O)OCCCOc2nonc2S(=O)(=O)c2ccccc2)cc1 (stereo not given) | 13% | 26% |  |  |  |  |  | 52.8% | 63.3% | 5.7 mm |  |  |
